Assay results as given in ChEMBL document CHEMBL1136055, “3-Heteroaryl-2-pyridones: benzodiazepine site ligands with functional delectivity for alpha 2/alpha 3-subtypes of human GABA(A) receptor-ion channels” (J Med Chem, 2002).

Key:
[1] = target: T1, GABA-A receptor; alpha-2/beta-3/gamma-2 (Homo sapiens, UniProt P18507+P28472+P47869); assay: Displacement of [3H]Ro-151788 from human Gamma-aminobutyric acid A receptor alpha-2-beta-3-gamma-2 stably expressed in L(tk-) cells; format: cell-based
T1 sequence (P18507 whole entry): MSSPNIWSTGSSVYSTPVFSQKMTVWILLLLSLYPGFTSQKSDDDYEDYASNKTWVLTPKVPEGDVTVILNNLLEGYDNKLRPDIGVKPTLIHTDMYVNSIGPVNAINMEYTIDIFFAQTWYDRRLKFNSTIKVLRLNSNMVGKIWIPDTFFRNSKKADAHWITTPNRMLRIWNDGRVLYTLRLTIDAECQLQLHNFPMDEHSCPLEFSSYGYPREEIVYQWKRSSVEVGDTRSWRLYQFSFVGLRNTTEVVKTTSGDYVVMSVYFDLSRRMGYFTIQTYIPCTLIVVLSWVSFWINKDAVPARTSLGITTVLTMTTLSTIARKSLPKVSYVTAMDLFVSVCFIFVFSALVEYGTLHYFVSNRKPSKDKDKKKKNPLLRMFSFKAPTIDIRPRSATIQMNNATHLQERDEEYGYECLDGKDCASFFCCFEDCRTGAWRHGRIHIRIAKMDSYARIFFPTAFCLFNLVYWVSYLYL
T1 sequence (P28472 whole entry): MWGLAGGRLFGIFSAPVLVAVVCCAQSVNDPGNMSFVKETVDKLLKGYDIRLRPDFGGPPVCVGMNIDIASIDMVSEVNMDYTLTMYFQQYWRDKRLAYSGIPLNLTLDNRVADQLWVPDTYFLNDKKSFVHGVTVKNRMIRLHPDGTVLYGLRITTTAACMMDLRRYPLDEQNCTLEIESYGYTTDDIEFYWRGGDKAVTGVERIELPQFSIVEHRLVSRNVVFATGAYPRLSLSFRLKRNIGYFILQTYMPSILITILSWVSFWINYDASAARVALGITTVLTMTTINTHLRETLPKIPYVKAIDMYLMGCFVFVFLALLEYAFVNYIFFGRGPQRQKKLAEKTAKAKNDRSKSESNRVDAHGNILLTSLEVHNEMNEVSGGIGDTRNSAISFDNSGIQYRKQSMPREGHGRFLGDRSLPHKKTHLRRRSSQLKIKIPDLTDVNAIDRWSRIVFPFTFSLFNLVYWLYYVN
T1 sequence (P47869 whole entry): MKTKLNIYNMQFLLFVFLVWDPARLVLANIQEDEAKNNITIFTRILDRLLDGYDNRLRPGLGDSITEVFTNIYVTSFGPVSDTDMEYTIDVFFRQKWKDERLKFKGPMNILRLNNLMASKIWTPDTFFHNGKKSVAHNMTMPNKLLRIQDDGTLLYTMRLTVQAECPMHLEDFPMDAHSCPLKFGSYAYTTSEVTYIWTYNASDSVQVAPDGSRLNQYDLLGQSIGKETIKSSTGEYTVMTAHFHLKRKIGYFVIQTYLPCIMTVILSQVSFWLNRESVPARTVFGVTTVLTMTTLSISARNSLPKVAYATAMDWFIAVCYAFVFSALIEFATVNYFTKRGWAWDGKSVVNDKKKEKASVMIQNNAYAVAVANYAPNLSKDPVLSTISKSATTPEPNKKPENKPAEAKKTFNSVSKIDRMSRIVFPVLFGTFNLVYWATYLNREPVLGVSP
In short: (§1)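 Competition binding against [3H]Ro15-1788 on cloned human α1/α2/α3/α5 β3γ2S receptors stably expressed in L(tk-) cells. Six to eight test concentrations spaced in half-log steps. Ki given as mean (SEM), n = 3-5, reported to two significant figures.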

[2] = target: T2, GABA-A receptor; alpha-1/beta-3/gamma-2 (Homo sapiens, UniProt P14867+P18507+P28472); assay: Inhibition of [3H]Ro-151788 binding to human GABA A receptor (alpha-1-beta-3-gamma-2) stably expressed in L(tk-) cells.; format: cell-based
T2 sequence (P14867 whole entry): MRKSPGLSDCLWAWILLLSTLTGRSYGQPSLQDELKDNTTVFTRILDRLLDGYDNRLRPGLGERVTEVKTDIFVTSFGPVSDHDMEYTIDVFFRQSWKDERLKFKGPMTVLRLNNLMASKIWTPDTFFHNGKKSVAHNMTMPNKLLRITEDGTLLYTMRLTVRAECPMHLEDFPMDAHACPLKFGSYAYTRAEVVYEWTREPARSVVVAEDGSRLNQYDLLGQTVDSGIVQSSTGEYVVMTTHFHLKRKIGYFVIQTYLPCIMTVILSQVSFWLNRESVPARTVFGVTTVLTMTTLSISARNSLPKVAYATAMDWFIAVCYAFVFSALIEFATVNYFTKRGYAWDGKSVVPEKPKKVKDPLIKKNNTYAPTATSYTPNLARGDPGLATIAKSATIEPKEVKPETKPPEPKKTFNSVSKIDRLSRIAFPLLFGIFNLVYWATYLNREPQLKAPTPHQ
T2 sequence (P18507 whole entry): T1 sequence (P18507 whole entry)
T2 sequence (P28472 whole entry): T1 sequence (P28472 whole entry)

[3] = target: T3, GABA-A receptor; alpha-5/beta-3/gamma-2 (Homo sapiens, UniProt P18507+P28472+P31644); assay: Inhibition of [3H]Ro-151788 binding to human GABA A receptor (alpha-5-beta-3-gamma-2) stably expressed in L(tk-) cells.; format: cell-based; in short: as §1
T3 sequence (P18507 whole entry): T1 sequence (P18507 whole entry)
T3 sequence (P28472 whole entry): T1 sequence (P28472 whole entry)
T3 sequence (P31644 whole entry): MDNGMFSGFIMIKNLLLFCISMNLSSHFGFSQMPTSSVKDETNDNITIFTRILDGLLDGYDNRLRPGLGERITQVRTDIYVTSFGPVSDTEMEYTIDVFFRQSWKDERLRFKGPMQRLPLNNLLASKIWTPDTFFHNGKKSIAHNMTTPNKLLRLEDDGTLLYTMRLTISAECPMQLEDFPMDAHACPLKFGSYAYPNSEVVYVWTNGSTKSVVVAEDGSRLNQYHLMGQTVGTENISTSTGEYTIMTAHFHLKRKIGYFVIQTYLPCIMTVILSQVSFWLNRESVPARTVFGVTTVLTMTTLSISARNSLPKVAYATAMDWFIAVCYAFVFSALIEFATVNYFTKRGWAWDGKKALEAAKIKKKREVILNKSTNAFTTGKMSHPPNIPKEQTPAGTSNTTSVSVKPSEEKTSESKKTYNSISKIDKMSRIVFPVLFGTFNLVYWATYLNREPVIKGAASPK

[4] = target: T4, GABA-A receptor; alpha-3/beta-3/gamma-2 (Homo sapiens, UniProt P18507+P28472+P34903); assay: Binding affinity by displacement of [3H]Ro-151788 from recombinant human gamma-aminobutyric-acid A receptor alpha3,beta3,gamma2 stably expressed in L cells; format: cell-based; in short: as §1
T4 sequence (P18507 whole entry): T1 sequence (P18507 whole entry)
T4 sequence (P28472 whole entry): T1 sequence (P28472 whole entry)
T4 sequence (P34903 whole entry): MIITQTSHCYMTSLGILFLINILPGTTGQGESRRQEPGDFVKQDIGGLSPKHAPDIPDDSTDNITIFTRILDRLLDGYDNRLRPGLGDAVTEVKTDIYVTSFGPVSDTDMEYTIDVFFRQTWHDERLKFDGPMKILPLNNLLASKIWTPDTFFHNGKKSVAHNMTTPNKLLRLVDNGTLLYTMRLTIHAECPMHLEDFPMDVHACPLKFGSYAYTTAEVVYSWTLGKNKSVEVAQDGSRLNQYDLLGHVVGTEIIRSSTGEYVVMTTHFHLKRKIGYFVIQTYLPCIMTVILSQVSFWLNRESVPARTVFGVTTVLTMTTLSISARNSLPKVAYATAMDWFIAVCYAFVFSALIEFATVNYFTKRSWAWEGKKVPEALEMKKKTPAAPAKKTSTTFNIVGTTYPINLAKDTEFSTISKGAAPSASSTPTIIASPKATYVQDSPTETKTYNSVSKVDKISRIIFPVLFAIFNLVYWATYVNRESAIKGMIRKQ

[5] = target: GABA-A receptor; alpha-3/beta-3/gamma-2 (Homo sapiens) (UniProt P18507+P28472+P34903); assay: Modulatory effect on coapplication with GABA at human Gamma-aminobutyric acid A receptor alpha-3-beta-3-gamma-2 in Xenopus oocytes.; format: cell-based; settings: Oocyte
In short: (§2)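 Two-electrode voltage clamp of Xenopus oocytes transiently expressing human α1, α2 or α3 β3γ2S receptors. Test compound is co-applied with GABA at its EC20 (GABA range 4-30 µM). Result is the % change in GABA current, mean (SEM), n = 3-7, at the stated test compound concentration (µM).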

[6] = target: GABA-A receptor; alpha-1/beta-3/gamma-2 (Homo sapiens) (UniProt P14867+P18507+P28472); assay: Modulatory effect on coapplication with GABA at human Gamma-aminobutyric acid A receptor alpha-1-beta-3-gamma-2 in Xenopus oocyte.; in short: as §2
[7] = target: GABA-A receptor; alpha-2/beta-3/gamma-2 (Homo sapiens) (UniProt P18507+P28472+P47869); assay: Modulatory effect on coapplication with GABA at human Gamma-aminobutyric acid A receptor alpha-2-beta-3-gamma-2 expressed inXenopus oocytes; format: cell-based; settings: Oocyte; in short: as §2
[8] = target: T2, GABA-A receptor; alpha-1/beta-3/gamma-2; assay: Displacement of [3H]Ro-151788 from human GABA-A receptor alpha-1-beta-3-gamma-2 subunits expressed in L(tk-) cells; format: cell-based; in short: as §1
[9] = target: T3, GABA-A receptor; alpha-5/beta-3/gamma-2; assay: Displacement of [3H]Ro-151788 from human GABA-A receptor alpha-5-beta-3-gamma-2 subunits expressed in L(tk-) cells; format: cell-based; in short: as §1
[10] = target: T1, GABA-A receptor; alpha-2/beta-3/gamma-2; assay: Displacement of [3H]Ro-151788 from human GABA-A receptor alpha-2-beta-3-gamma-2 subunits expressed in L(tk-) cells; format: cell-based; in short: as §1

Compound | Ki [1] | Ki [2] | Ki [3] | Ki [4] | percent modulation of GABA EC20 response [5] | percent modulation of GABA EC20 response [6] | percent modulation of GABA EC20 response [7] | Ki [8] | Ki [9] | Ki [10]
Cc1csc(-c2cc(-c3ccncc3)c(-c3ccncc3)n(C)c2=O)n1 | – | – | – | 6.7 nM | -4% | -23% | – | 24 nM | 270 nM | 20 nM
Cc1csc(-c2cc(-c3ccc(F)cc3)c(-c3ccncc3)n(C)c2=O)n1 | 8 nM | 13 nM | 380 nM | 3.5 nM | 41% | 57% | – | – | – | –
COC(=O)c1cc(-c2ccccc2)c(-c2ccc(N(C)C)cc2)n(C)c1=O | 470 nM | 630 nM | > 667 nM | 270 nM | – | – | – | – | – | –
COc1ccc(-c2cc(-c3nc(C4CC4)cs3)c(=O)n(C)c2-c2ccncc2)cc1 | 24 nM | 31 nM | > 1000 nM | 12 nM | 35% | 29% | – | – | – | –
COC(=O)c1cc(-c2ccccc2)c(-c2ccccc2)n(C)c1=O | – | 520 nM | – | 270 nM | – | – | – | – | – | –
COc1ccc(-c2cc(-c3ccsc3)c(=O)n(C)c2-c2ccncc2)cc1 | 51 nM | 39 nM | 450 nM | 12 nM | 18% | – | – | – | – | –
COc1ccc(-c2cc(-c3noc(C4CC4)n3)c(=O)n(C)c2-c2ccncc2)cc1 | 240 nM | 310 nM | – | 60 nM | 150% | 120% | 142% | – | – | –
COc1ccc(-c2cc(-c3ccccc3)c(=O)n(C)c2-c2ccncc2)cc1 | 130 nM | 83 nM | > 1000 nM | 24 nM | 63% | 45% | – | – | – | –
COc1ccc(-c2cc(-c3nccs3)c(=O)n(C)c2-c2ccncc2)cc1 | 37 nM | 45 nM | – | 6.2 nM | 32% | 56% | 67% | – | > 1000 nM | –
COc1ccc(-c2cc(-c3nc(C)cs3)c(=O)n(C)c2-c2cccnc2)cc1 | 5 nM | 12.8 nM | > 667 nM | 3.8 nM | 77% | 78% | – | – | – | –
COc1ccc(-c2cc(C#N)c(OC)nc2-c2ccc(N(C)C)cc2)cc1 | > 30000 nM | > 30000 nM | > 667 nM | > 30000 nM | – | – | – | – | – | –

The remaining lines, values ahead:

Ki [1] | Ki [2] | Ki [3] | Ki [4] | percent modulation of GABA EC20 response [5] | percent modulation of GABA EC20 response [6] | percent modulation of GABA EC20 response [7] | Ki [8] | Ki [9] | Ki [10] | Compound
> 667 nM | > 3000 nM | > 667 nM | 510 nM | – | – | – | – | – | – | COC(=O)c1cc(-c2ccc(OC)cc2)c(-c2ccccn2)n(C)c1=O
320 nM | 1020 nM | 390 nM | 79 nM | -25% | 3% | 8% | – | – | – | COC(=O)c1cc(-c2ccc(OC)cc2)c(-c2ccncc2)n(C)c1=O
380 nM | 330 nM | > 1000 nM | 250 nM | – | – | – | – | – | – | COc1ccc(-c2cc(-c3ncc(C)s3)c(=O)n(C)c2-c2ccncc2)cc1
42 nM | 90 nM | > 667 nM | 25 nM | 138% | 117% | 97% | – | – | – | COc1ccc(-c2cc(-c3nc(C)ns3)c(=O)n(C)c2-c2ccncc2)cc1
1100 nM | 260 nM | – | 320 nM | 81% | 111% | – | – | 1300 nM | – | COc1ccc(-c2cc(-c3noc(C)n3)c(=O)n(C)c2-c2ccncc2)cc1
76 nM | – | > 667 nM | 73 nM | – | – | – | 680 nM | – | – | COC(=O)c1cc(-c2ccc(OC)cc2)c(-c2cccnc2)n(C)c1=O
340 nM | – | 393 nM | 210 nM | – | – | – | 625 nM | – | – | COC(=O)c1cc(-c2ccc(OC)cc2)c(-c2ccccc2)n(C)c1=O
– | 41 nM | – | 23 nM | – | – | – | – | 340 nM | 38 nM | COc1ccc(-c2cc(-c3cc(C)cs3)c(=O)n(C)c2-c2ccncc2)cc1
